# Results as given in ChEMBL document CHEMBL4316593 (Eur J Med Chem, 2019).
# The source made the active and inactive calls. No cut-off for these calls is given here.
# Legend:
# [1] = system: LN-229; assay: Cell cycle arrest in human LN229 cells assessed as increase in accumulation at G1-phase at cytotoxic IC50 measured after 48 hrs by propidium iodide staining based fluorescence cell imaging analysis; format: functional
# Procedure, shortened: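 Cell cycle by PI staining. Cells seeded at 1×10^6 and grown overnight at 37°C, 5% CO₂, then exposed for 48hrs at their IC₅₀ concentration, with DMSO and cisplatin controls. Cells were trypsinized, washed in cold PBS and fixed in 70% ethanol at 4°C for 30 min. They were stained with PI in Triton X-100/RNase for 15 min at 37°C and imaged by fluorescence microscopy. Reported as mean ± S.E.M of triplicates.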
# [2] = system: U-87 MG; assay: Cell cycle arrest in human U87 cells assessed as change in CDKN1A gene expression at cytotoxic IC50 measured after 48 hrs […] relative to control; format: functional, U-87MG ATCC
# Procedure, shortened: (§1)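 U87 expression profiling. Cells incubated 48hrs at 37°C, 5% CO₂ with the IC₅₀ concentration, alongside a cisplatin and an untreated control, in triplicate. RNA was isolated by one common protocol and profiled. DEGs were called with DESeq2 (q < 0.05, fold change > 1.5) and expressed as fold change versus untreated.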
# [3] = system: U-87 MG; assay: Cell cycle arrest in human U87 cells assessed as change in CDK2 gene expression at cytotoxic IC50 measured after 48 hrs […] relative to control; format: functional, U-87MG ATCC; procedure, shortened: as §1
# [4] = system: U-87 MG; assay: Induction of DNA damage in human U87 cells assessed as change in BTG2 gene expression at cytotoxic IC50 measured after 48 hrs […] relative to control; format: functional, U-87MG ATCC; procedure, shortened: as §1
# [5] = system: U-87 MG; assay: Induction of DNA damage in human U87 cells assessed as change in BRCA1 gene expression at cytotoxic IC50 measured after 48 hrs […] relative to control; format: functional, U-87MG ATCC; procedure, shortened: as §1
# [6] = system: U-87 MG; assay: Induction of DNA damage in human U87 cells assessed as change in PEA15 gene expression at cytotoxic IC50 measured after 48 hrs […] relative to control; format: functional, U-87MG ATCC; procedure, shortened: as §1
# [7] = system: U-87 MG; assay: Induction of DNA damage in human U87 cells assessed as change in BRIP1 gene expression at cytotoxic IC50 measured after 48 hrs […] relative to control; format: functional, U-87MG ATCC; procedure, shortened: as §1
# [8] = system: U-87 MG; assay: Induction of apoptosis in human U87 cells assessed as change in ACTB gene expression at cytotoxic IC50 measured after 48 hrs […] relative to control; format: functional, U-87MG ATCC
# Procedure, shortened: (§2)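 U87 cells grown in MEM with 10% FBS at 37°C, 5% CO2. Cells exposed to IC50 of test compound for 48 hrs, alongside untreated and cisplatin controls, each condition in triplicate. RNA isolated and profiled; differential expression called with DESeq2 (q-value < 0.05, fold change > 1.5), fold change versus untreated.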
# [9] = system: U-87 MG; assay: Induction of apoptosis in human U87 cells assessed as change in PIDD1 gene expression at cytotoxic IC50 measured after 48 hrs […] relative to control; format: functional, U-87MG ATCC; procedure, shortened: as §2
# [10] = system: U-87 MG; assay: Induction of apoptosis in human U87 cells assessed as change in ITPR2 gene expression at cytotoxic IC50 measured after 48 hrs […] relative to control; format: functional, U-87MG ATCC; procedure, shortened: as §2
# [11] = system: U-87 MG; assay: Induction of apoptosis in human U87 cells assessed as change in CAPN1 gene expression at cytotoxic IC50 measured after 48 hrs […] relative to control; format: functional, U-87MG ATCC; procedure, shortened: as §2
# [12] = Inhibition of RTK/PI3K/AKT/mTOR signaling in human U87 cells assessed as down regulation of NLRC5 gene expression at cytotoxic IC50 measured after 48 hrs relative to control; format: cell-based; settings: U-87MG ATCC
# Procedure, shortened: (§3)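 Cells were exposed for 48hrs at 37°C in humidified 5% CO₂ to the compound at its previously determined IC₅₀, with Cisplatin at its IC₅₀ and an untreated negative control alongside. Each condition was run in triplicate. RNA was isolated from all samples by the same protocol. Genes were called differentially expressed by DESeq2 at q-value < 0.05 and fold change > 1.5.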
# [13] = Inhibition of RTK/PI3K/AKT/mTOR signaling in human U87 cells assessed as down regulation of COX17 gene expression at cytotoxic IC50 measured after 48 hrs relative to control; format: cell-based; settings: U-87MG ATCC; procedure, shortened: as §2
# [14] = Inhibition of RTK/PI3K/AKT/mTOR signaling in human U87 cells assessed as down regulation of ABCB8 gene expression at cytotoxic IC50 measured after 48 hrs relative to control; format: cell-based; settings: U-87MG ATCC; procedure, shortened: as §2
# [15] = Inhibition of RTK/PI3K/AKT/mTOR signaling in human U87 cells assessed as down regulation of DEF8 gene expression at cytotoxic IC50 measured after 48 hrs relative to control; format: cell-based; settings: U-87MG ATCC; procedure, shortened: as §2
# [16] = Inhibition of RTK/PI3K/AKT/mTOR signaling in human U87 cells assessed as up regulation of INHBE gene expression at cytotoxic IC50 measured after 48 hrs relative to control; format: cell-based; settings: U-87MG ATCC; procedure, shortened: as §3
# [17] = Inhibition of RTK/PI3K/AKT/mTOR signaling in human U87 cells assessed as up regulation of NFATC4 gene expression at cytotoxic IC50 measured after 48 hrs relative to control; format: cell-based; settings: U-87MG ATCC; procedure, shortened: as §3
# [18] = Inhibition of RTK/PI3K/AKT/mTOR signaling in human U87 cells assessed as up regulation of AXL gene expression at cytotoxic IC50 measured after 48 hrs relative to control; format: cell-based; settings: U-87MG ATCC; procedure, shortened: as §3
# [19] = Inhibition of RTK/PI3K/AKT/mTOR signaling in human U87 cells assessed as up regulation of zinc finger protein 217 gene expression at cytotoxic IC50 measured after 48 hrs relative to control; format: cell-based; settings: U-87MG ATCC
# [20] = Inhibition of RTK/PI3K/AKT/mTOR signaling in human U87 cells assessed as up regulation of ankyrin repeat domain 10 gene expression at cytotoxic IC50 measured after 48 hrs relative to control; format: cell-based; settings: U-87MG ATCC
# [21] = Inhibition of RTK/PI3K/AKT/mTOR signaling in human U87 cells assessed as up regulation of regulator of chromosome condensation 2 gene expression at cytotoxic IC50 measured after 48 hrs relative to control; format: cell-based; settings: U-87MG ATCC
# [22] = Inhibition of RTK/PI3K/AKT/mTOR signaling in human U87 cells assessed as up regulation of isoleucyl-tRNA synthetase gene expression at cytotoxic IC50 measured after 48 hrs relative to control; format: cell-based; settings: U-87MG ATCC
# [23] = Inhibition of RTK/PI3K/AKT/mTOR signaling in human U87 cells assessed as up regulation of USH1 protein network component harmonin gene expression at cytotoxic IC50 measured after 48 hrs relative to control; format: cell-based; settings: U-87MG ATCC
# [24] = Inhibition of RTK/PI3K/AKT/mTOR signaling in human U87 cells assessed as up regulation of MORC family CW-type zinc finger 2 gene expression at cytotoxic IC50 measured after 48 hrs relative to control; format: cell-based; settings: U-87MG ATCC; procedure, shortened: as §3
# [25] = Inhibition of RTK/PI3K/AKT/mTOR signaling in human U87 cells assessed as up regulation of RPS14 gene expression at cytotoxic IC50 measured after 48 hrs relative to control; format: cell-based; settings: U-87MG ATCC
# Procedure, shortened: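 U87 cells were exposed for 48 hrs at 37°C under 5% CO₂, with cisplatin and untreated controls, all in triplicate. RNA was isolated by the same protocol for every sample and expression profiled from mapped reads. Differential expression against untreated cells was called in DESeq2 (q-value < 0.05, fold change > 1.5).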
# [26] = Inhibition of RTK/PI3K/AKT/mTOR signaling in human U87 cells assessed as up regulation of NCOR2 gene expression at cytotoxic IC50 measured after 48 hrs relative to control; format: cell-based; settings: U-87MG ATCC; procedure, shortened: as §3
structure (smiles),measurement,setting,value
CC(=O)C(=NNc1ccccc1C#N)C(C)=O,Activity,[1],Active
same,fold change (FC),[2],1.296
same,fold change (FC),[3],1.392
same,fold change (FC),[4],2.177
same,fold change (FC),[5],2.408
same,fold change (FC),[6],-1.195
same,fold change (FC),[7],2.317
same,log2FC,[8],-1.876
same,log2FC,[9],2.467
same,log2FC,[10],-3.745
same,log2FC,[11],0.8843
same,log2FC,[12],-1.26
same,log2FC,[13],-1.13
same,log2FC,[14],-0.871
same,log2FC,[15],-0.591
same,log2FC,[16],2.96
same,log2FC,[17],2.89
same,log2FC,[18],1.89
same,log2FC,[19],1.37
same,log2FC,[20],1.12
same,log2FC,[21],1.06
same,log2FC,[22],1.04
same,log2FC,[23],1.03
same,log2FC,[24],0.946
same,log2FC,[25],0.607
same,log2FC,[26],0.558
